Fewer inactive variants are shown than the library holds.
B1: tRNA (parent)
chain: GUUCCGUUGGCGUAAUGGUAACGCGUCUCCCUCCUAAGGAGAAGACUGCGGGUUCGAGUCCCGUACGGAACG

Variants of: B1
Assay: yeast fitness relative to wild type (ratio to wild type); higher = fitter; tRNA-Arg(CCU), competitive growth, 37 C, YPD
In short: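 Gene amplicons from the start population and from each of six end populations were read by 100-nucleotide paired-end sequencing. Those end populations came from pooled Saccharomyces cerevisiae strains carrying tRNA-Arg(CCU) gene variants at the native locus, competed in YPD at 37°C for 24 hours. Fitness relative to wild type was worked out from changes in genotype frequencies. Genotypes needed ≥ 100 starting reads, and estimates < 0.5 were set to 0.5.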

Variant | yeast fitness
GUUCCGUUGGCGUAAUGGUAACGCCUCUCCCGCCUAAGGAGAAGACUGCGGGUUCGAGUCCCGUGCGGAACG | ≤ 0.5
GUUCAGUUGGCGUAGUGGUAACGCGUCUCCCUACUAAGGAGAAGACUGCGGGUUCGAGUCUCGUACGGAACG | 0.531
GUUCCGUUGGCGUAAUGGUAACCCGUCUCUCUCUUAAGGAGAAGACUGCGGGUUCGAGUCCCGUACCGAACG | ≤ 0.5
GUUCCGUUGCCGUAAUGGUAACGCGUCUCCCUCCUAAGGAGAACACCGCGGACUCGAGUCUCGUACGGAACG | ≤ 0.5
GUUCCAUUGGCGUAAUGCUACCGCGUCUCCCUACUAAGGAGAAGACUGCGGGUUCGAGUCCCGUACGGAACG | 0.605
GUUCCGUUGGAGUAAUGGUAACGCGUCUGCCUCCUAAGGAGAAGACUGCGGGUUCGGGUCCCGUACGGAACG | ≤ 0.5
GUACCGUUGGCGUAAUGGCAACGCGUCUCCCUCCUAAGGAGAAGACUGCGGGUUCGAGUCGCGUACGGAACG | ≤ 0.5
GUUCCGUUCCCGUAAUGGUAACGCGUCUCCCUUCUAAGGAGAAGACUGCGGGUUCGAGUCCCGUACGGAACG | ≤ 0.5
GUUCUGUUGGCAUAAUGGUAACGCGUCUCCCUCCUAAGGAGAAGACUGCGGCUUCGAGUCCCGUACGGAUCG | ≤ 0.5
GUUCCGUUGGCGUAAUGGUAAUGCGUCUCCCUCCUAAGGAGAAGACCGCGGGUUCGAGUCCUGUACGGAACG | 0.667
GUUCCAUUGGCGUUAUGGUAACGCGUCUCCCUCCUAAGGAGAAGACUGCGGGUUCGAGUCCCGUAUGGAACG | ≤ 0.5
GUUCCGUUGGCGUAAUGCUAACGCGUCUCCCUCCUAAGGAGAAGACUGCGGGUUCGAGUCCUGUACGGAACG | 0.611
GUUCCGUAGGCGUAAUGGUAACGCGUCUCCCUCCUCAGGAGAAGACUGCGGGUUCGAGUCCAGUACGGAACG | ≤ 0.5
GUUCCGUUGGCGUAAUGGUAACGCGUCUCCCUCCUAAGGAGAAGACUACGGGUUCGAGUUCCGUUCGGAACG | 0.726
GUUCCGUUGGUGUAAUGGAAACGCGUCUUGCUCCUAAGGAGAAGACUGCGGGUUCGAGUCCCGUACGGAACG | ≤ 0.5
GUUCCGGUGGCGUUAUGGAAAUGCGUCUCCCUCCUAAGGAGAAGACUGCGGGUUCGAGUGCCGUACGGAACG | ≤ 0.5
GUUCCGUUGACGUAAUGGUAACGCGUCUCCCUCCUAAGUAGAAGACUGCGGGUUCGCGUCCCGUACGGAUCG | ≤ 0.5
GUUCCGUUGGCGAAAUGGUCAGGCGUCUCCCUCCUAAGGAGAAGACUGCGGGUUCGAGUCCCGUACGGAACG | ≤ 0.5
GUUCCGUUGGCGUAAUGGUAACGCGUAUCCCUCCUAAGGAGAAGACUGCGGGUUCCAGUCCAGUCCGGAACG | 0.611
GUUCCGUAGGCGUAAUGGUAACGCGUCUCCGUCCUAAGGAGAAGACUGCGGGUUCGAGUCCCGUUCGGAACG | ≤ 0.5
GUUCCGUUGGGGUAAUGGUAACGCGUCUCCCUCCUAAGGAGAAGACUGCGGGUUCGAGUCCCGUACGAAACG | 0.64
GUUCCGUUGGCGUAAUGGUAACGCGUCUCCCUCCUCAGGAGAAGACUGCGGGUUCGAGUCCCGUACCGAACG | 0.537
GUUCCGUUGGCGUAAUGGUAACGCGUCUCCCUCCUAAGGAGAAGACUGCGGGUUCGAGUCCCGUAGGGUACG | 0.746
GUUCCGUUGGCGUAAUGGUAACGGGUCUCCCUCCUUAGGAGAAGACUGCGGGUUCGAGUCCCGCACGGAACG | 0.52
GUUCCGUUGGCGUAAUGGUAACGCGUCUCCCUCCUAAGGAGGAGACUGCGGGUUCGACUCCCGUACGGAACG | 0.906

Variant | yeast fitness
GCUCCGUUGGCGUAAUGGUAACGCGUCUCCCUCCUGAGGAGAAGACUGCGGGUUCGAGUCGCGCACGGAACG | ≤ 0.5
GUUCCGUUGGCGUAAUGGUCACACGUCUCACUCCUAAGGUGAAGACUGCGGGUUCGAGUCCCGUACGGAACG | ≤ 0.5
GUUCCGUUGGCGUAAUGGUAACGCGUCUCCCUCCUAAGGAGAAGAGUGCGGGUUCGAGUCCCGUACGUAACG | 0.658
GUCCCGUUGGCGUAAUGGAAACGCGUCUCCCUCCUAAGGAGAAGAAUGCGGGUUCGAGUCCCGUACGGAACG | 0.716
GUUCCCUUGGCGUAAUGGUAACGCGUGUCCCUCAUAAGGAGAAGACUGCGGGUUCGAGUCCCGUCCGGAACG | ≤ 0.5
GUUCCGUUGGCGUAAUGGUGACGCGUUUCCCUCCUAAGGAGAAGACUGCGGGUUCGACUCCCGUACGGAACG | 0.78
GUUCCGUUGGCGUAAUGGUAACGCGUCUCCCUCUUAAGGAGAAGACCGCGGGUUCGAGUCCCGUACGGUACG | 0.506
GUUUCGUUGGCGUAAUGGUAACGCGUCUCCCUCCUAAGGAGAAGACUGGGGGUUCGAGUCCCGUACGGAACG | 0.874
GUUGCGUUGGUGUAAUGGUAACGCGUCUCCCUCCUUAGGAGAAGACUGCGGCUUCGAGUCCCGUACGGAACG | ≤ 0.5
GUUCCGUUGGCGUAAUGGUAACGCGUCUUCCUUCUAAGGAGAAGACUGCGGGUACAAGUCCCGUACGGAACG | ≤ 0.5
GUUACGUUGGCGUAUUGGUAACGCGUCUCCCUCCUAAGGAGAAGACUGCGGGUUCGAGUCACGUACGGAACG | 0.78
GUUCCGUUGGCGUAAUGGUAACGCGUCUCCCUCCUAAGGAGAAGACUACGGGUUCGAGUCCCGUAAGGAACG | 0.929
GUUGUGUUGGCCUAAUGGUAACGCGUCUCCCUCCUAAGGAGAAGACUGCGGGUUCGAGUCCCGUACGGAACG | ≤ 0.5
GUUCCCUUGGCGUAAUGGUAACGCGUUUCCCUCCUAAGGAGAAGACUGCGGGUUCAAGUCUCGUACGGAACG | ≤ 0.5
GAUCCGUUGGCGUCAUGGUAACGCGUCUCCCUCCUAAGGAGAAGACUCCGGGUUCGAGUCCCGUACGGAACG | ≤ 0.5
GUUGCGUUGGCGUAAUGGUAACGCGUCUCCCUCCAAAGGAGAAGACUGCGGGUUCGAGUCACGUACGGAACG | ≤ 0.5
GUUCGGUUGGAGUGAUGGUAACGCCUCCGCCUCCUAAGGAGAAGACUGCGGGUUCGAGUCCCGUACGGAACG | ≤ 0.5
GGUCCGUUGGCGUAAUGGUAACGCGUCUCCCUCCCAAGGAGAAGACUGCGGGUUCGAGUCCCGUACGGAACG | 0.72
GUUCCGUUGGCGUAAUGGUAACGCGUCUCACUCCUAAGGAGAAGCUUGCGGGUUCGCGUCCCGUACGGAACG | ≤ 0.5
GUUCCGCUGGCGUAAUGGUAACGCGUCUCCCUCCUAAGGUGAAGACUGCGGGUUCGAGUCCCGUACGGAACG | 0.793
GUUCCGUUGGCGUAAUGGUAACGCGUCUCCCCCCUAAGGAGAAGAGUGCGGGUUCGAGUCGCGUACGGAACG | 0.587
GUUCCGUUGGCGUAAUGGUAACGCGUCUCCCUCCAAAGGAGAAGACUGCGGGUUCGAGUCCAGUACGGAACG | ≤ 0.5
GUUCCGUUGGCGUAAUGGUAACGCGUCUCCUUGCUAAGGAGAAGACUGCGGGUUCGAGUCACGUACGGAACG | 0.65
GUUCCCUUGGCGUCAUGGUAACGCGUCUCCCUCCUAAGGAGAAGACUGCGGGUCCGAGUCCCGUUCGGAACG | 0.637
GUUCCGUUGGCGUCAUGGUGACGCGUCUCUCUCCUAAGGAGAAGACUGCGGGUUCGAGUCCCGUACGGAACG | ≤ 0.5

Variant | yeast fitness
GUUCUGUUGGCGCAAUGGUUACGCGUCUCCCUCCUACGGAGAACACUGCGGGUUCGAGUCCCGUACGGAACG | ≤ 0.5
GUUCCGUUGGCGUAAUGGUAACGCGUCUCCCUCCGAAGGGGAAGACUGCGGGUUCGGGUCCCGUACGGAACG | 0.548
GUUGCGUUGGCGUAAUGGUAAUGCGUCUCCCUCCUAAGGAGAAGACUGCGGGUUCGAGUCCCGUACGGAACG | 0.976
GUUCCGUUGGCGUAAUGGUAACGCGUCUCACUCCUAAGGUGAAGACUGCGCGUUCGAGUCUCGUACGGAACG | 0.646
GUUCCGUUGGGGUAAUCGUAACGCGUCUUCCUCCUAAGGAGAAGACUGCGAGUUCGAGUCCCGUACGGAACG | 0.625
GUUCCGUCGGCGUCAUGGUAACGCGUCUCCCUCCUAAGGAGAAGACUGCAGGUUCGCGUCCCGUACGGAACG | ≤ 0.5
GUUCCGUUGGCGUAAUGGUAACGCGUCUCCCUCCUAAGGAGAAGACUGCGGGAUCGAGUCGCGUACGGAACG | ≤ 0.5
GUUCCGUUGGCGUAAUGGUAACGCGUCUCCGUGCUAAGCAGAAGACUGCGGGUUCGAGUCCCGUACGGAACG | 0.508
GUUCCGUUGGCGUAAUGGUAAUGAGUCUCCCUCCUAAGGAGAUGACUGCGGGUUCGGGUCCCGUACGGAACG | ≤ 0.5
GUUCCGUUGGCGUAAUGGUAACGGGUCUCCCUCCUAAGGAGAAGACUGCGGGUUCGAGUCCCGUACGCACCG | 0.578
GUUCCGUUGGCGUAAUGGUAACGCGUCUCCCUCCUAAGGAGAAGACUACGGGUUCGAGUCCCGUACGGAGCG | 1.12
GUUACGUUGGCGUAAUAGUAACGCGUCUCCCUCCUAAGGAGUAGACUGCGGGUUGGAGUCCCGUACGGAACG | ≤ 0.5
GUUCCGUUGGCGUAAUGGUAACGCGUUUCUCUCCUAAGGAGAAGACUGCGGGAUCGAGUCCCGUAUGGAACG | ≤ 0.5
GUUCCGUUGGCGUAUUGGUAACGCGUCUCCCUCCUAAGGAGAAGACUGCGGGUUUGAGUCCCGUACGGAACG | 0.672
GUUCCGUUGGCGUAAUGGUAACCCGUCUCCCUCCUACGGAGAAGAGUGCGGGUUCGAGUCCCGUAUGGAACG | ≤ 0.5
GUUCCGUUGGCGUAAUGGUAACGCGUGACGUUCCUAAGGAGAAGACUGCGGGUUCGAGUCCCGUACAGAACG | 0.519
GUUCCGUUGGCGUAAUGGUAACGCGACUCCCUCCUAAGGAGCAGACUGUGGGUUCGAGUGCCGUAAGGAACG | 0.733
GUUCGGUUGGCGUAAUGGUAACGCGUCUCCCUCCUAAGGAGCAGACUACGGGUUCGAGUCCCGUACGGAACG | 0.587
GUUCCGUUGGCGUAAUGGUAACGCGUCUCCCUCCUAAGGAGACGACUGCGGGUUCGAGUCCCGUACGGAUCG | 1.06
GUUCCGUUGGCGUAAUGGUAACGCAUCUCCCUCCUAAGAAGAAGACUGCGGAUUCGAGUCCCGUACGGAACG | ≤ 0.5
GUUCCGUGCGCGUAAUGGUAACGCGUCUCCCUCCUAUGGAGAAGACUGCCGGUUCGAGUCCCGUACGGAACG | ≤ 0.5
GUUCCGUUGGCGUAAUGGUAACGCGUCUCCCUCCUAAGGAGAAGAAUGCAGGUUCGAGUGCCCUACGGAACG | ≤ 0.5
GUUCCGUCGGCGUAAUGGAAACGUGUCUCCCUCCUAAAGAGAAGACUGCGGGUCCGAGUCCCGUAAGGAACG | ≤ 0.5
GUUCCAUUGGCGUAAUGGUAACGCGUCUCCCUCCUAAAGAGAAGACUGCGGGUUCAAGUCCCGUACGGAACG | 0.679
GUUCCGUUGGCGUAAUGGUAACGCGUCUCCCCCCUAAGGCGAAGACUGCGAGUUCGAGUCUCGUACGGCACG | ≤ 0.5
